{"data": "Measurements collected from several papers", "target": "Ephrin type-A receptor 7 (EPHA7, Homo sapiens, UniProt Q15375)", "note": "Protocols differ between the studies behind these lines."}
{"Compound": "CNC(=O)c1cc(Oc2ccc(NC(=O)Nc3ccc(Cl)c(C(F)(F)F)c3)cc2)ccn1", "test": "enzyme activity, inhibitor", "setting": "0.3 µM", "quantity": "inhibition", "result": "30%"}
{"Compound": "C[C@@H](c1cccc(C#N)c1)n1cc(Cl)cc(C(N)=O)c1=N", "test": "cell-free assay, competition with immobilised ligand", "setting": "1 µM", "quantity": "remaining binding", "result": "100%"}
{"Compound": "Cc1ccc(C(=O)NCc2ccsc2)cc1C#Cc1cn(C(C)C)c2ncnc(N)c12", "test": "enzyme activity, inhibitor", "setting": "1 µM", "quantity": "activity vs control", "result": "21%"}
{"Compound": "Cn1nc(C(=O)NCc2ccc(C(=O)O)cc2)cc1-c1ccc2[nH]ccc2c1", "test": "cell-free assay, competition with immobilised ligand", "setting": "0.1 µM", "quantity": "remaining binding", "result": "82%"}
{"Compound": "COc1cccc2c(NCc3ccccc3)nc(-n3c(N)nc4ccccc43)nc12", "test": "target engagement in cells, inhibitor, chemoproteomics", "setting": "20 mM", "quantity": "inhibition", "result": "2.9%"}
{"Compound": "CC(C)(O)[C@H]1CC[C@H](Nc2ccc3ncc(-c4cccc(C(F)(F)F)c4)n3n2)CC1", "test": "enzyme activity, inhibitor", "setting": "1 µM", "quantity": "remaining activity", "result": "93.3%"}
{"Compound": "Cc1cc(NC(=O)c2cccc3cc(-c4cccc5[nH]nc(N)c45)ccc23)ccc1F", "test": "enzyme activity, inhibitor", "setting": "0.1 µM", "quantity": "activity vs control", "result": "96%"}
{"Compound": "Cc1ccc(Nc2nccc(N(C)c3ccc4c(C)n(C)nc4c3)n2)cc1S(N)(=O)=O", "test": "enzyme activity, inhibitor", "setting": "10 µM", "quantity": "inhibition", "result": "34%"}
{"Compound": "CCN(CC)c1ccc(C2=NNC(=O)CC2C)cc1[N+](=O)[O-] (centres unmarked)", "test": "enzyme activity, inhibitor", "setting": "10 µM", "quantity": "remaining activity", "result": "91%"}
{"Compound": "CS(=O)(=O)c1cc(C2(NC(=O)c3cncc4c3cnn4-c3ccc(F)cc3)CC2)ccn1", "test": "cell-free assay, competition with immobilised ligand", "setting": "1 µM", "quantity": "remaining binding", "result": "92%"}
{"Compound": "Nc1ncnc2occ(-c3ccc(NC(=O)Nc4cc(C(F)(F)F)ccc4F)cc3)c12", "test": "cell-free assay", "setting": "20 µM", "quantity": "remaining signal", "result": "0%"}
{"Compound": "CCCCNc1ncc2c(-c3ccc(F)cc3)nn(C[C@H]3CC[C@H](N)CC3)c2n1", "test": "target engagement in cells, inhibitor, chemoproteomics", "setting": "20 mM", "quantity": "inhibition", "result": "43.9%"}
{"Compound": "CC(C)(C)c1nc(-c2cccc(NS(=O)(=O)c3c(F)cccc3F)c2F)c(-c2ccnc(N)n2)s1", "test": "enzyme activity, inhibitor, radiometric", "setting": "1 µM", "quantity": "remaining activity", "result": "102%"}
{"Compound": "CCN(CC)CCNC(=O)c1c(C)[nH]c(/C=C2\\C(=O)Nc3ccc(F)cc32)c1C", "test": "enzyme activity, inhibitor", "setting": "0.3 µM", "quantity": "inhibition", "result": "3%"}
{"Compound": "CC(=O)c1c(NS(C)(=O)=O)c2cc(-c3ccc(Cl)cc3)c(-c3ccc(Cl)cc3Cl)nc2n(C)c1=O", "test": "cell-free assay, competition with immobilised ligand", "setting": "1 µM", "quantity": "remaining binding", "result": "100%"}
{"Compound": "O=C(Nc1cnn(-c2csc(C(=O)NC3COC3)c2)c1)Nc1c(F)cccc1Cl", "test": "enzyme activity, inhibitor", "setting": "5 µM", "quantity": "remaining activity", "result": "91.2%"}
{"Compound": "CO[C@@H](C)c1c(Nc2ccc([C@H](N(C)C(=O)C3CCS(=O)(=O)CC3)C(F)(F)F)cc2)cnc2cc(Cl)nn12", "test": "cell-free assay, competition with immobilised ligand", "setting": "1 µM", "quantity": "remaining binding", "result": "84%"}
{"Compound": "O=C1Nc2ccc(Cl)cc2C1=Cc1cc(Cl)c(O)c(Cl)c1", "test": "cell-free assay", "setting": "0.5 µM", "quantity": "remaining signal", "result": "97.5%"}
{"Compound": "Cc1ccc(NC(=O)c2ccc(C)c(C(F)(F)F)c2)cc1C#Cc1nn(C2CCC(O)CC2)c2ncnc(N)c12 (centres unmarked)", "test": "cell-free assay", "setting": "10 µM", "quantity": "remaining signal", "result": "0%"}
{"Compound": "CC(=O)C1=C(C)N(c2cccc(C(F)(F)F)c2)C(=O)N[C@@H]1c1ccc(C#N)nc1", "test": "cell-free assay, competition with immobilised ligand", "setting": "1 µM", "quantity": "remaining binding", "result": "100%"}
